Measurements published in ChEMBL document CHEMBL4834414 (J Med Chem, 2021).

Legend:
[1] = target: T1, Microtubule-associated protein 1 light chain 3 beta (Homo sapiens, UniProt Q9GZQ8); assay: Displacement of sGFP-p62-LIR peptide from human N-terminal SNAP-fused LC3B by time-resolved FRET assay
[2] = target: T2, Microtubule-associated protein 1 light chain 3 alpha (Homo sapiens, UniProt Q9H492); assay: Displacement of sGFP-p62-LIR peptide from human N-terminal SNAP-fused LC3A by time-resolved FRET assay
Method in brief: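 HTRF displacement: 10 nM N-terminal SNAP-LC3A labeled with terbium cryptate (donor) and 1 μM p62-LIR-sGFP (acceptor), with compound at varying concentrations in 1% DMSO. Buffer 25 mM HEPES pH 7.5, 150 mM KF, 10% glycerol, 0.1% CHAPS, 5 mM DTT. Incubated 2 h at RT; excitation 340 nm, emission read at 520 and 620 nm. IC50 with SD; Ki calculated.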

[3] = target: T1, Microtubule-associated protein 1 light chain 3 beta; assay: Binding affinity to human LC3B expressed in Escherichia coli BL21-(DE3) by isothermal titration calorimetry
[4] = target: T2, Microtubule-associated protein 1 light chain 3 alpha; assay: Binding affinity to recombinant LC3A (unknown origin) assessed as shift of melting temperature by differential scanning fluorimetry
Method in brief: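 LC3A at 30 μM in HTRF buffer with 0.1% CHAPS, 2.5× SYPRO orange, 300 μM inhibitor and 1% DMSO, with a no-protein background. Heated 25.0 to 79.8 °C at 1 °C/min; excitation 490 nm, emission 570 nm. Tm taken as the first-derivative maximum; ΔTm against DMSO control. Triplicates in three independent experiments.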

[5] = target: T1, Microtubule-associated protein 1 light chain 3 beta
[6] = target: T2, Microtubule-associated protein 1 light chain 3 alpha; assay: Binding affinity to human LC3A expressed in Escherichia coli BL21-(DE3) by isothermal titration calorimetry
Method in brief: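 His-tagged LC3A from E. coli BL21(DE3), TEV-cleaved and purified by IMAC, reverse IMAC and SEC into HTRF buffer (25 mM HEPES pH 7.5, 150 mM KF, 10% glycerol, 5 mM DTT), plus 0.1% CHAPS and 1% DMSO. ITC at 25 °C, stirring 75 rpm: 80 μM protein; inhibitor at 500 μM or 1 mM. Injection settings optimized per compound; dilution heats checked by blank titrations.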

Structure (SMILES)	Ki ([2]; read-out: Ki)	IC50 ([2]; read-out: IC50)	further results
O=C(Nc1c(O)c2ccc(O)cc2oc1=O)c1cccc(OCC2CC2)c1	137 µM		Ki [1]: Not Active
CC(C)CCc1cccc(C(=O)Nc2c(O)c3ccc(-c4ccnn4Cc4ccccc4)cc3oc2=O)c1	167 µM	813 µM	IC50 [1]: Not Active; Ki [1]: Not Active
CC(C)CCc1cccc(C(=O)Nc2c(O)c3ccc(-c4cccc5ccccc45)cc3oc2=O)c1	8.8 µM	42.8 µM	
CCCc1cccc(C(=O)Nc2c(O)c3ccc(O)cc3oc2=O)c1	20 µM		
CC(C)CSc1cccc(C(=O)Nc2c(O)c3ccc(O)cc3oc2=O)c1	52 µM		
CO[C@@H]1[C@@H](OC(N)=O)[C@@H](O)[C@H](Oc2ccc3c(O)c(NC(=O)c4ccc(O)c(CCC(C)C)c4)c(=O)oc3c2C)OC1(C)C	3.3 µM	16 µM	Kd [3]: 11.4 µM; IC50 ([1]; read-out: IC50): 72.3 µM; Ki ([1]; read-out: Ki): 8.1 µM; ΔTm [4]: 5.6 °C; ΔTm [5]: 5.6 °C; Kd [6]: 2.8 µM
CC(C)CCc1cccc(C(=O)Nc2c(O)c3ccc(-c4coc5ccccc45)cc3oc2=O)c1			IC50 [1]: Not Active; Ki [1]: Not Active; IC50 [2]: Not Active; Ki [2]: Not Active
O=C(Nc1c(O)c2ccc(O)cc2oc1=O)c1cccc(OCc2ccccc2)c1	44 µM		
CCCCOc1cccc(C(=O)Nc2c(O)c3ccc(O)cc3oc2=O)c1	69 µM		
CC(C)CCc1cccc(C(=O)Nc2c(O)c3ccc(NS(=O)(=O)c4ccccc4)cc3oc2=O)c1	17.6 µM	85.9 µM	
CC(C)(C)OC(=O)NCC(=O)Nc1c(O)c2ccc(O)cc2oc1=O			IC50 [1]: Not Active; Ki [1]: Not Active; IC50 [2]: Not Active; Ki [2]: Not Active
CC(C)[C@H](NC(=O)OC(C)(C)C)C(=O)Nc1c(O)c2ccc(O)cc2oc1=O			IC50 [1]: Not Active; Ki [1]: Not Active; IC50 [2]: Not Active; Ki [2]: Not Active
CCCCS(=O)(=O)Nc1cccc(C(=O)Nc2c(O)c3ccc(O)cc3oc2=O)c1	26 µM		
CCCCCc1cccc(C(=O)Nc2c(O)c3ccc(O)cc3oc2=O)c1	12 µM		
CC(C)CCc1cccc(C(=O)Nc2c(O)c3ccc(NS(=O)(=O)CC(C)C)cc3oc2=O)c1	22.6 µM	110 µM	
COc1ccc(C(=O)Nc2c(O)c3ccc(O)cc3oc2=O)cc1CCC(C)C	13.2 µM	64.4 µM	
CCOc1cccc(C(=O)Nc2c(O)c3ccc(O)cc3oc2=O)c1	129 µM		Ki [1]: Not Active
Cc1c(O)ccc2c(O)c(NC(=O)c3cccc(CCC(C)C)c3)c(=O)oc12	32.7 µM	160 µM	ΔTm [4]: 0 °C; Kd [6]: 15.7 µM
CCn1nccc1-c1ccc2c(O)c(NC(=O)c3cccc(CCC(C)C)c3)c(=O)oc2c1	38.9 µM	190 µM	
CCSc1cccc(C(=O)Nc2c(O)c3ccc(O)cc3oc2=O)c1	42 µM		
CCCC[C@H](NC(=O)OC(C)(C)C)C(=O)Nc1c(O)c2ccc(O)cc2oc1=O	137 µM	668 µM	Ki [1]: Not Active; IC50 ([1]; read-out: IC50): 668 µM
C=CCOc1cccc(C(=O)Nc2c(O)c3ccc(O)cc3oc2=O)c1	20 µM		
Cc1c(O)ccc2c(O)c(NC(=O)c3ccc(O)c(CCC(C)C)c3)c(=O)oc12	24.3 µM	119 µM	ΔTm [4]: 0.7 °C; Kd [6]: 14.2 µM
CC(C)CCc1cccc(C(=O)Nc2c(O)c3ccc(NC(=O)CCC(=O)O)cc3oc2=O)c1	44.3 µM	217 µM	
CC(C)CCc1cccc(C(=O)Nc2c(O)c3ccc(-c4ccccc4-c4ccccc4)cc3oc2=O)c1	105 µM	515 µM	IC50 [1]: Not Active; Ki [1]: Not Active
CCCSc1cccc(C(=O)Nc2c(O)c3ccc(O)cc3oc2=O)c1	32 µM		
CC(C)CCc1cccc(C(=O)Nc2c(O)c3ccc(O)cc3oc2=O)c1	13.3 µM	64.8 µM	ΔTm [4]: 1.4 °C; Kd [6]: 17.2 µM
CC(C)C[C@@H](NC(=O)OC(C)(C)C)C(=O)Nc1c(O)c2ccc(O)cc2oc1=O			IC50 [2]: Not Active; Ki [2]: Not Active
O=C(Nc1c(O)c2ccc(O)cc2oc1=O)c1cccc(CCc2ccccc2)c1	75 µM		
